# What was measured:
# [1] = folding enthalpy; higher = less favourable; fluorescence melt of hairpins on a sequencing array, two-state fit; settings: sodium 0.088 M
# Summary of the method: (§1)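 On a sequenced MiSeq flow cell, library hairpins with annealed Cy3 and quencher oligos were imaged for Cy3 fluorescence in 2.5 °C steps up to 60 °C, in 50 mM Na-HEPES pH 8.0, 25 mM NaCl. Normalisation used pre-quench Cy3 and control constructs. Bootstrapped two-state fits gave melting temperature and folding enthalpy, combined by inverse variance across four replicates and with fitted temperatures raised by 9.35 °C to match UV melts.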
# [2] = melting temperature; fluorescence melt of hairpins on a sequencing array, two-state fit, raised by 9.35 °C to match UV melts; settings: sodium 0.088 M
# Summary of the method: as §1
Sequence,folding enthalpy [1],Tm [2]
GCAACGCGAAAGCCCTGC (((..((....))..))),-7.63 kcal/mol,23.8 °C
GAGCTCGGAAACGAGCCC (.(((((....))))).),-7.56 kcal/mol,59.5 °C
GTTGTTGGAAACAATGAC ((..(((....)))..)),-13.9 kcal/mol,38.5 °C
GAGGGGGGAAACCCCCCC (.(((((....))))).),-8.39 kcal/mol,52.5 °C
GGTTAGAAATAACC (((((....))))),-16.4 kcal/mol,40 °C
GCGTCTGTACGC ((((....)))),-26.2 kcal/mol,53.3 °C
GCTATAGGAAACTATAGC (((((((....))))))),-39.5 kcal/mol,53.2 °C
GTGCCTGCGAAAGCACAC (((..(((....)))))),-7.25 kcal/mol,55 °C
GTCAGCGAAAGCTTGAC ((((((....))).))),-25.6 kcal/mol,49.9 °C
GATCTTAGCAAAGATC ((((((....)))))),-30.9 kcal/mol,42.4 °C
GCCGACGAAAGTCCAGGC ((((((....)))..))),-25.2 kcal/mol,51.7 °C
CGTTACGGAAACGTGACG (((.(((....))).))),-52.2 kcal/mol,51.5 °C
GCGATCGGAAACGGTTGC ((.(.((....)).).)),-29.6 kcal/mol,44.9 °C
GAAAGCGAAAGCTTTTTC ((((((....)))..))),-14.2 kcal/mol,49 °C
GCACACGGAAACGTGTAC (.(((((....))))).),-13.8 kcal/mol,41.2 °C
GATCTGCAGCAGATC ((((((...)))))),-35 kcal/mol,49.2 °C
GAATGGCGAAAGCCCTTC (((.(((....))).))),-20 kcal/mol,38.4 °C
GCAGGTGGAAACACTTGC (((.(((....))).))),-35.2 kcal/mol,51.5 °C

Sequence,folding enthalpy [1],Tm [2]
GATCTGGACTCAGATC ((((((....)))))),-46.3 kcal/mol,53.1 °C
GAATCGGGAAACCGACTC ((.((((....)))).)),-20.4 kcal/mol,35.1 °C
GAAGCCGGAAACAGCTTC (((((.(....).))))),-29.2 kcal/mol,42.8 °C
GGCCCGCCGAAAGGCGCC (((..(((....)))))),-7.51 kcal/mol,38 °C
GGAAAACCGAAAGGTTCC (((..(((....)))))),-13.8 kcal/mol,35.8 °C
GAGCGTGGAAACACACTC (((.(((....))).))),-30.5 kcal/mol,45.9 °C
GGACTCGGAAACGGGTCC ((((.((....)).)))),-36.4 kcal/mol,57.4 °C
GCGTCACGACGC ((((....)))),-31.7 kcal/mol,58.6 °C
GTTCCCGGAAACGAGAAC ((((.((....)).)))),-30.2 kcal/mol,40.8 °C
GGACACGAAAGTGCCTCC ((((((....)))..))),-16.7 kcal/mol,42.1 °C
GACCGGGGAAACCCGGCC (.(((((....))))).),-11.2 kcal/mol,50.4 °C
GATCACATGTGTGATC ((((((....)))))),-43.2 kcal/mol,57.2 °C
GATACCGAAAGGTATATC ((((((....)))..))),-16.3 kcal/mol,45.2 °C
GCGCAACGAAAGTTTCGC (((.(((....))).))),-43 kcal/mol,52.9 °C
GCGTCTGGAAACAAACGC ((((.((....)).)))),-32.2 kcal/mol,44.5 °C
GTAATGCGAAAGCAGTAC (((.(((....))).))),-30.6 kcal/mol,53.4 °C
GTTGTCGAAAGACTGAAC ((((((....)))..))),-11.3 kcal/mol,30.7 °C

# Source: the array DNA melting data of Ke et al. (doi:10.1101/2024.01.08.574731)
